From ChEMBL document CHEMBL5154715, “Phenolic Lipids Derived from Cashew Nut Shell Liquid to Treat Metabolic Diseases” (J Med Chem, 2022)
Active and inactive are the calls of the source. No cut-off for these calls is given here.

How the values were obtained:
[1] = target: T1, Peroxisome proliferator-activated receptor alpha (Homo sapiens, UniProt Q07869); test: Agonist activity at human PPARalpha expressed in HEK293 cells by luciferase/beta-galactosidase reporter gene assay; assay type: cell-based
T1 sequence (Q07869 whole entry): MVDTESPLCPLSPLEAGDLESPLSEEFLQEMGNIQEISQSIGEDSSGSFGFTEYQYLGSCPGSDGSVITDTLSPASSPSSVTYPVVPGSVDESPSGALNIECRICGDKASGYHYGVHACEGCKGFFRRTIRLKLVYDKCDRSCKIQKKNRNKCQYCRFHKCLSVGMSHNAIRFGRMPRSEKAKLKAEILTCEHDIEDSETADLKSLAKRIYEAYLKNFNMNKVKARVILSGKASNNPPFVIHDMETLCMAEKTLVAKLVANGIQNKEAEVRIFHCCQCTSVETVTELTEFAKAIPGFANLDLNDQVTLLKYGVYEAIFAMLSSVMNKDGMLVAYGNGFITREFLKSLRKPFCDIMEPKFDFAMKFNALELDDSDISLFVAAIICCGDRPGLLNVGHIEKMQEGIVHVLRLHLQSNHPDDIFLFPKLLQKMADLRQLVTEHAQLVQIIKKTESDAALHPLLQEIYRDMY
Procedure, shortened: (§1)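 HEK293 cells in charcoal-stripped FBS, calcium phosphate co-transfected with GAL4-hPPAR LBD fusion, UAS-luciferase and β-galactosidase. Ligand added 6–8 h post transfection, full dose–response, harvested 14–16 h later. Luciferase normalized to β-galactosidase.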

[2] = target: T2, Peroxisome proliferator-activated receptor alpha (Mus musculus) (UniProt P23204); test: Agonist activity at human PPARalpha in mouse hepatocytes assessed as induction of Pdk4 mRNA expression at 50 uM incubated for 16 hrs by quantitative real-time PCR analysis; assay type: cell-based; conditions: Hepatocyte, filed as agonist
T2 sequence (whole entry): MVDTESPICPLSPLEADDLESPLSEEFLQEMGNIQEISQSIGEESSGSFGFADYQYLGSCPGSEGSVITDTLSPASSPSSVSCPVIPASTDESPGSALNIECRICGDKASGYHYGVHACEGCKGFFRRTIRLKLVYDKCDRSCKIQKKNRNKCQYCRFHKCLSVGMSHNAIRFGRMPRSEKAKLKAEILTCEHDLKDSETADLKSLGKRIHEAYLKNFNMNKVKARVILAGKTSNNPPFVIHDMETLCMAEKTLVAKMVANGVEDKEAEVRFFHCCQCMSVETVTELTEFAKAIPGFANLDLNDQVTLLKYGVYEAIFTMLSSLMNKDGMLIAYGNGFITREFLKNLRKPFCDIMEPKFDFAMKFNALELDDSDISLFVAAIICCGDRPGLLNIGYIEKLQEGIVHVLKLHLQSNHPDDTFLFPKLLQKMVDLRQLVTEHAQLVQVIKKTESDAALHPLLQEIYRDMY
Procedure, shortened: (§2)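 Collagenase-perfused mouse primary hepatocytes from WT mice, plated 2 h in attachment medium, overnight in M199 with 5% charcoal-stripped FBS and 1 nM insulin. Treated next day in serum-free M199 with 50 μM compound for 16 h. RNA qPCR (SYBR Green), comparative Ct method.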

[3] = target: T2, Peroxisome proliferator-activated receptor alpha (Mus musculus); test: Agonist activity at human PPARalpha in mouse hepatocytes assessed as induction of Fgf21 mRNA expression at 50 uM incubated for 16 hrs by quantitative real-time PCR analysis; assay type: cell-based; conditions: Hepatocyte, filed as agonist; procedure, shortened: as §2
[4] = target: T3, Peroxisome proliferator-activated receptor alpha (Homo sapiens) (UniProt Q07869); test: Agonist activity at human PPARalpha expressed in HEK293 cells assessed as maximal activity by luciferase/beta-galactosidase reporter gene assay relative to GW7647; assay type: cell-based; procedure, shortened: as §1
T3 sequence (whole entry): T1 sequence (Q07869 whole entry)

[5] = target: T3, Peroxisome proliferator-activated receptor alpha (Homo sapiens); test: Agonist activity at human PPARalpha transfected in HEK293 cells assessed as relative luciferase unit at 50 uM measured after 16 hrs by luciferase reporter gene assay; assay type: cell-based; conditions: filed as agonist
Procedure, shortened: (§3)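 GAL4-hPPAR (α or γ) plus UAS-luciferase and β-galactosidase transiently co-transfected into HEK293 cells, then treated with 50 μM compound for 16 h. RLU = luciferase/β-galactosidase × time, vehicle (DMSO) set to 1. Mean ± SD, N = 3; one-way ANOVA with Holm–Šidák vs vehicle.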

[6] = target: T4, Peroxisome proliferator-activated receptor gamma (Homo sapiens) (UniProt P37231); test: Agonist activity at human PPARgamma expressed in HEK293 cells assessed as maximal activity by luciferase/beta-galactosidase reporter gene assay relative to rosiglitazone; assay type: cell-based; procedure, shortened: as §1
T4 sequence (whole entry): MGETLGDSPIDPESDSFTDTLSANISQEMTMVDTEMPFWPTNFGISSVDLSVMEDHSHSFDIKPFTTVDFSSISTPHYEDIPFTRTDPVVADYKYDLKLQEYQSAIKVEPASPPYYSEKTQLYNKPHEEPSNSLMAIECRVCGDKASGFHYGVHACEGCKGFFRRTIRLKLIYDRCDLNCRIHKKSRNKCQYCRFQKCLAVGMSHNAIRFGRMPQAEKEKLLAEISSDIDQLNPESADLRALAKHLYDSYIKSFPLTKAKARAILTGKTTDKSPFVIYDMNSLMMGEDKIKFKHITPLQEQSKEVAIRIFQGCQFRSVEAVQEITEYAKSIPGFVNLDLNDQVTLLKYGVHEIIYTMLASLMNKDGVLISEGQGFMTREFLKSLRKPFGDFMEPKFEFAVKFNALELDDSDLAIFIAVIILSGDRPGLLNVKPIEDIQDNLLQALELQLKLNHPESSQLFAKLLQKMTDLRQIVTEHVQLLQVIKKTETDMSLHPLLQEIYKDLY

[7] = target: T4, Peroxisome proliferator-activated receptor gamma (Homo sapiens); test: Agonist activity at human PPARgamma transfected in HEK293 cells assessed as relative luciferase unit at 50 uM measured after 16 hrs by luciferase reporter gene assay; assay type: cell-based; conditions: filed as agonist; procedure, shortened: as §3
[8] = target: T5, Peroxisome proliferator-activated receptor gamma (Homo sapiens, UniProt P37231); test: Agonist activity at human PPARgamma expressed in HEK293 cells by luciferase/beta-galactosidase reporter gene assay; assay type: cell-based; procedure, shortened: as §1
T5 sequence (P37231 whole entry): T4 sequence (whole entry)

[9] = target: T6, Peroxisome proliferator-activated receptor delta (Homo sapiens) (UniProt Q03181)
T6 sequence (whole entry): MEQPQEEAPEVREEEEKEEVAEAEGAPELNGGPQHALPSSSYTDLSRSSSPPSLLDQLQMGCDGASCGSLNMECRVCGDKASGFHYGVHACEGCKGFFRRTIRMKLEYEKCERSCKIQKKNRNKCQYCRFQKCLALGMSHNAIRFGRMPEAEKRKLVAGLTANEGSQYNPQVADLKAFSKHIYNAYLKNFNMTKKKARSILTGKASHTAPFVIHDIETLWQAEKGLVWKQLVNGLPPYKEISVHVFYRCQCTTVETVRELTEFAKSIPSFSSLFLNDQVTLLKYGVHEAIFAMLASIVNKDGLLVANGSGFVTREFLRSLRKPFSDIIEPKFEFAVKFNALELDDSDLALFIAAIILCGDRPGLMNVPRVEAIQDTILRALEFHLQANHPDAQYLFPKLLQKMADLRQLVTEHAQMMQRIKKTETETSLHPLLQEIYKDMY

[10] = target: T2, Peroxisome proliferator-activated receptor alpha (Mus musculus); test: Agonist activity at human PPARalpha in mouse hepatocytes assessed as induction of fabp1 mRNA expression at 50 uM incubated for 16 hrs by quantitative real-time PCR analysis; assay type: cell-based; conditions: Hepatocyte, filed as agonist; procedure, shortened: as §2
[11] = target: T2, Peroxisome proliferator-activated receptor alpha (Mus musculus); test: Agonist activity at human PPARalpha in mouse hepatocytes assessed as induction of cd36 mRNA expression at 50 uM incubated for 16 hrs by quantitative real-time PCR analysis; assay type: cell-based; conditions: Hepatocyte, filed as agonist; procedure, shortened: as §2
[12] = target: T7, Peroxisome proliferator-activated receptor gamma (Mus musculus) (UniProt P37238); test: Agonist activity at human PPARgamma in mouse 3T3-L1 cells assessed as induction of adipogenic differentiation at 25 uM measured after 11 days by Oil Red O staining analysis; assay type: cell-based; conditions: filed as agonist, time 11.0 day
T7 sequence (whole entry): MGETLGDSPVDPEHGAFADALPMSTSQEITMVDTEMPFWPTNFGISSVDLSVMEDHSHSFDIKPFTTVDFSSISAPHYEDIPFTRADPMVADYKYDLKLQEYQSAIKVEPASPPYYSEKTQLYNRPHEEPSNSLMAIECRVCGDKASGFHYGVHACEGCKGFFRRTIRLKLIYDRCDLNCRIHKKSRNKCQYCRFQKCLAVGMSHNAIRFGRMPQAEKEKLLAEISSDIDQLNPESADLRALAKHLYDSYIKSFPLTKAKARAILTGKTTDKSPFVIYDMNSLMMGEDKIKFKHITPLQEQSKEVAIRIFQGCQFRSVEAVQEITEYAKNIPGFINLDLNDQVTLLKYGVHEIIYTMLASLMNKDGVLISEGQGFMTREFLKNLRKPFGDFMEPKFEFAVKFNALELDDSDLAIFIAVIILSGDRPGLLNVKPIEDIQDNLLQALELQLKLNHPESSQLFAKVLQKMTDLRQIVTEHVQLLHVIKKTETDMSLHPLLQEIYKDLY
Procedure, shortened: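 3T3-L1 cells differentiated for 11 days (IBMX/dexamethasone/insulin induction, then insulin, then maintenance medium) with 25 μM compound or 10 μM rosiglitazone from day 0. Cells formalin-fixed and stained with 0.6% Oil Red O. Lipid quantified spectrophotometrically after dye extraction.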

[13] = Metabolic stability in C57BL/6 mouse liver microsomes assessed as half life; assay type: ADME, Microsome; conditions: time 2 min
[14] = Metabolic stability in C57BL/6 mouse liver microsomes assessed as parent compound remaining incubated for 120 mins; assay type: ADME, Microsome; conditions: read-out: Stability
[15] = target: T3, Peroxisome proliferator-activated receptor alpha (Homo sapiens); test: Stabilization of human PPARalpha LBD assessed as change in melting temperature at 25 uM by thermal shift assay
Procedure, shortened: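 Purified hPPAR LBD at 1 mg/mL (∼25 μM) with ligand (α-LBD at 25 μM; γ- and δ-LBD at 50 μM). Static light scattering at 473 nm from 25 to 70 °C in 0.5 °C steps, 1 °C/min. Tm from four-parameter fit; ΔTm relative to DMSO; mean ± SEM, N = 3.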

[16] = target: T4, Peroxisome proliferator-activated receptor gamma (Homo sapiens); test: Stabilization of human PPARgamma LBD assessed as change in melting temperature at 50 uM by thermal shift assay
[17] = target: T6, Peroxisome proliferator-activated receptor delta (Homo sapiens); test: Stabilization of human PPARdelta LBD assessed as change in melting temperature at 50 uM by thermal shift assay
[18] = target: T7, Peroxisome proliferator-activated receptor gamma (Mus musculus); test: Agonist activity at human PPARgamma in mouse 3T3-L1 cells assessed as induction of Adipoq-mRNA expression at 25 uM incubated for 11 days by quantitative real-time PCR analysis; conditions: filed as agonist, time 11.0 day
[19] = target: T7, Peroxisome proliferator-activated receptor gamma (Mus musculus); test: Agonist activity at human PPARgamma in mouse 3T3-L1 cells assessed as induction of Glut4 mRNA expression at 25 uM incubated for 11 days by quantitative real-time PCR analysis; conditions: filed as agonist, time 11.0 day

SMILES | EC50 [1] | Activity [2] | Emax [4] | Activity [5] | Activity [7] | EC50 [8] | EC50 ([9]; HEK293, filed as agonist) | Activity [11] | other results
CCCCCCCCCCCCCCCc1ccc(C(=O)O)c(O)c1 | 8.9 µM | Active | 30% | Active | – | – | – | – | Activity [3]: Active
CCCCCCCCCCCCCCCc1cccc(O)c1C(=O)O [ANACARDIC ACID] | 3.5 µM | Active | 30% | Active | Active | 17 µM | 68 µM | – | Emax ([6]; filed as agonist): > 90%
CCCCCC/C=C\CCCCCCCc1cccc(OC(C)(C)C(=O)OCC)c1 | 67 µM | – | 30% | Active | Active | > 50 µM | – | Active | Activity [10]: Active; EC50 ([9]; HEK293): > 100 µM
CC(C)(Sc1ccc(CCN(CCCCC2CCCCC2)C(=O)NC2CCCCC2)cc1)C(=O)O | – | Active | – | – | – | – | – | Active | Activity [10]: Active; Activity [3]: Active
CCCCCCCCCCCCCCCc1cccc(OCC(=O)OCC)c1 | – | – | 30% | Active | Active | 29 µM | – | – | Activity [12]: Active; half-life [13]: 1.1 h; Emax [6]: 30%; remaining at 2 h [14]: 28%; EC50 ([9]; HEK293): > 100 µM; ΔTm [15]: -4.5 °C; ΔTm [16]: -3 °C; ΔTm [17]: 1.2 °C
CCCCCCCCCC(=O)O [DECANOIC ACID] | 31 µM | – | 30% | Active | – | – | – | – | –
CCCCCC/C=C\CCCCCCCc1cccc(OCC(=O)O)c1 | 21 µM | – | – | Active | Active | > 50 µM | 70 µM | Active | Emax ([4]; filed as agonist): > 90%
CCCCCCCCCCCCCCCCCC(=O)O [STEARIC ACID] | 40 µM | – | 30% | Active | – | – | – | – | –
CCCCCC/C=C\CCCCCCCc1cccc(OCC(=O)OCC)c1 | 4.4 µM | Active | 30% | Active | Active | > 50 µM | 7.1 µM | Active | Activity [18]: Active; Activity [10]: Active; Activity [19]: Active
CCCCCCCC/C=C\CCCCCCCC(=O)O [OLEIC ACID] | 36 µM | – | – | Active | – | – | 47 µM | – | Emax ([4]; filed as agonist): > 90%
CCCCCCCCCCCCCCCc1cccc(OC)c1C(=O)O | – | Active | 30% | Active | – | – | – | – | Activity [3]: Active
CCCCCCCCCCCCCC(=O)O [MYRISTIC ACID] | 13 µM | – | 30% | Active | – | – | – | – | –
CCCCCCCCCCCCCCCc1ccc(C(=O)O)c(OC)c1 | 17 µM | – | 30% | Active | Active | 8.1 µM | – | – | Emax [6]: 30%
